Measured values taken from ChEMBL document CHEMBL1137403, “Discovery of 2-[4-{{2-(2S,5R)-2-cyano-5-ethynyl-1-pyrrolidinyl]-2-oxoethyl]amino]- 4-methyl-1-piperidinyl]-4-pyridinecarboxylic acid (ABT-279): a very potent, selective, effective, and well-tolerated inhibitor of dipeptidyl peptidase-IV, useful for the treatment of diabetes” (J Med Chem, 2006).
Calls of active or inactive are those of the source. No cut-off for these calls is given here.

Tests used:
[1] = Half life in Beagle dog at 2.5 mg/kg, iv; assay type: ADME, organism-based, Canis lupus familiaris; parameters: dose 2.5 mg/kg, route intravenous; details: in vivo
[2] = Volume of distribution in Beagle dog at 2.5 mg/kg, iv; assay type: ADME, organism-based, Canis lupus familiaris; parameters: dose 2.5 mg/kg, route intravenous; details: in vivo, read-out: Vss
[3] = Volume of distribution in terminal phase in Beagle dog at 2.5 mg/kg, iv; assay type: ADME, organism-based, Canis lupus familiaris; parameters: dose 2.5 mg/kg, route intravenous; details: in vivo, read-out: Vbeta
[4] = AUC in Beagle dog at 2.5 mg/kg, iv; assay type: ADME, organism-based, Canis lupus familiaris; parameters: dose 2.5 mg/kg, route intravenous; details: plasma
How it was run: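 Single intravenous dose. Plasma drug exposure is reported as area under the curve in µg-hr/mL. It is listed in the same table as T1/2, Vss, Vβ and plasma clearance (CLp).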

[5] = Plasma clearance in Beagle dog at 2.5 mg/kg, iv; assay type: ADME, organism-based, Canis lupus familiaris; parameters: dose 2.5 mg/kg, route intravenous
[6] = Half life in Sprague-Dawley rat at 5 mg/kg, po; assay type: ADME, organism-based; parameters: dose 5 mg/kg, route oral; details: in vivo
[7] = Cmax in Sprague-Dawley rat at 5 mg/kg, po; assay type: ADME, organism-based; parameters: dose 5 mg/kg, route oral; details: in vivo
[8] = Tmax in Sprague-Dawley rat at 5 mg/kg, po; assay type: ADME, organism-based; parameters: dose 5 mg/kg, route oral; details: in vivo
[9] = Oral bioavailability in cynomolgus monkey at 2.5 mg/kg, po; assay type: ADME, organism-based, Macaca fascicularis; details: in vivo
[10] = Half life in Beagle dog at 2.5 mg/kg, po; assay type: ADME, organism-based, Canis lupus familiaris; parameters: dose 2.5 mg/kg, route oral; details: in vivo
[11] = Cmax in Beagle dog at 2.5 mg/kg, po; assay type: ADME, organism-based, Canis lupus familiaris; parameters: dose 2.5 mg/kg, route oral; details: in vivo
[12] = Tmax in Beagle dog at 2.5 mg/kg, po; assay type: ADME, organism-based, Canis lupus familiaris; parameters: dose 2.5 mg/kg, route oral; details: in vivo
[13] = AUC in Beagle dog at 2.5 mg/kg, po; assay type: ADME, organism-based, Canis lupus familiaris; parameters: dose 2.5 mg/kg, route oral; details: plasma
[14] = Oral bioavailability in Beagle dog at 2.5 mg/kg, po; assay type: ADME, organism-based, Canis lupus familiaris; details: in vivo
[15] = Drug level in Zucker rat plasma after 4 hrs at 1 mg/kg; assay type: ADME, organism-based; parameters: dose 1 mg/kg; details: read-out: Drug uptake
How it was run: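 Female ZDF rats, 10 weeks old, fasted overnight, then dosed orally with vehicle or drug. Four hours after dosing (t = 0) they had free access for 4 h to a liquid mixed meal (Ensure). Plasma was sampled for drug level, active GLP-1, insulin, glucagon and glucose.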

Canis familiaris [16] = test: Electrocardiographic activity in dog upto 28 ug/ml, iv; assay type: functional, organism-based; details: Canis lupus familiaris
How it was run: (§1)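 Hemodynamic and electrocardiographic profile recorded in anesthetized rats or dogs given the drug intravenously, at plasma concentrations up to 28 µg/mL.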

Salmonella typhi = test: Mutagenicity against Salmonella typhi by miniAmes test upto 2 mg/well; assay type: functional, organism-based; details: Salmonella enterica subsp. enterica serovar Typhi
Mus musculus = test: Clastogenicity in mouse upto 2000 mg/kg; assay type: functional, organism-based; parameters: dose 2000 mg/kg
How it was run: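 Murine in vivo clastogenicity test, dosed at up to 2000 mg/kg.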

[17] = AUC (0-24h) in rat; assay type: ADME, organism-based; parameters: time < 24 hr; details: plasma
[18] = AUC (0-24h) in dog; assay type: ADME, organism-based, Canis lupus familiaris; parameters: time < 24 hr; details: plasma
Rattus norvegicus [19] = test: Hemodynamic activity in rat upto 28 ug/ml, iv; assay type: functional, organism-based; how it was run: as §1
Canis familiaris [20] = test: Hemodynamic activity in dog upto 28 ug/ml, iv; assay type: functional, organism-based; details: Canis lupus familiaris; how it was run: as §1
Rattus norvegicus [21] = test: Electrocardiographic activity in rat upto 28 ug/ml, iv; assay type: functional, organism-based; how it was run: as §1
Dipeptidyl peptidase 8 = Dipeptidyl peptidase 8 (Homo sapiens, UniProt Q6V1X1)
Dipeptidyl peptidase 8, sequence (Q6V1X1 whole entry): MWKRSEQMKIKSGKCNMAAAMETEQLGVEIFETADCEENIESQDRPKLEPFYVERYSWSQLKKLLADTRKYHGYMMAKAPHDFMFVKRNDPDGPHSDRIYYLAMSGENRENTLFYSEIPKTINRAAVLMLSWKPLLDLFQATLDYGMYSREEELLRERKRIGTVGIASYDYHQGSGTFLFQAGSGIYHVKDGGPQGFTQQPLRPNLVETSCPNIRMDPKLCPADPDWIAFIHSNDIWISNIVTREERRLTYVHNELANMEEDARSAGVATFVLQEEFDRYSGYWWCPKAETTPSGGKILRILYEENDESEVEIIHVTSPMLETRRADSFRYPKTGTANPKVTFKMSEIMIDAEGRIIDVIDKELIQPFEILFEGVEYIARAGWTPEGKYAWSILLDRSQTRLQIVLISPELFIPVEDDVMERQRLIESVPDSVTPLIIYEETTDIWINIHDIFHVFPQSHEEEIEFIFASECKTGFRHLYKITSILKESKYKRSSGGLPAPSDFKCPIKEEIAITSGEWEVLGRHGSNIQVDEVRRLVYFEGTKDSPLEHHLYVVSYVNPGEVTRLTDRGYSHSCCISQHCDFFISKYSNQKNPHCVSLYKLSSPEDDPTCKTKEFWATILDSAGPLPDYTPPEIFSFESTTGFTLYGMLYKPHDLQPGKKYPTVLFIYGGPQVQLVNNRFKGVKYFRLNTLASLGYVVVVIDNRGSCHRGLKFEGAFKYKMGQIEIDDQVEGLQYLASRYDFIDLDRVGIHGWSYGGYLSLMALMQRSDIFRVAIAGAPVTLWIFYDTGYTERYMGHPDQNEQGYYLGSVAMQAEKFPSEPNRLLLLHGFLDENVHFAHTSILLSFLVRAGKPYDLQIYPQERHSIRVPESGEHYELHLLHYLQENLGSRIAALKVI

Dipeptidyl peptidase 9 = Dipeptidyl peptidase 9 (Homo sapiens, UniProt Q86TI2)
Dipeptidyl peptidase 9, sequence (Q86TI2 whole entry): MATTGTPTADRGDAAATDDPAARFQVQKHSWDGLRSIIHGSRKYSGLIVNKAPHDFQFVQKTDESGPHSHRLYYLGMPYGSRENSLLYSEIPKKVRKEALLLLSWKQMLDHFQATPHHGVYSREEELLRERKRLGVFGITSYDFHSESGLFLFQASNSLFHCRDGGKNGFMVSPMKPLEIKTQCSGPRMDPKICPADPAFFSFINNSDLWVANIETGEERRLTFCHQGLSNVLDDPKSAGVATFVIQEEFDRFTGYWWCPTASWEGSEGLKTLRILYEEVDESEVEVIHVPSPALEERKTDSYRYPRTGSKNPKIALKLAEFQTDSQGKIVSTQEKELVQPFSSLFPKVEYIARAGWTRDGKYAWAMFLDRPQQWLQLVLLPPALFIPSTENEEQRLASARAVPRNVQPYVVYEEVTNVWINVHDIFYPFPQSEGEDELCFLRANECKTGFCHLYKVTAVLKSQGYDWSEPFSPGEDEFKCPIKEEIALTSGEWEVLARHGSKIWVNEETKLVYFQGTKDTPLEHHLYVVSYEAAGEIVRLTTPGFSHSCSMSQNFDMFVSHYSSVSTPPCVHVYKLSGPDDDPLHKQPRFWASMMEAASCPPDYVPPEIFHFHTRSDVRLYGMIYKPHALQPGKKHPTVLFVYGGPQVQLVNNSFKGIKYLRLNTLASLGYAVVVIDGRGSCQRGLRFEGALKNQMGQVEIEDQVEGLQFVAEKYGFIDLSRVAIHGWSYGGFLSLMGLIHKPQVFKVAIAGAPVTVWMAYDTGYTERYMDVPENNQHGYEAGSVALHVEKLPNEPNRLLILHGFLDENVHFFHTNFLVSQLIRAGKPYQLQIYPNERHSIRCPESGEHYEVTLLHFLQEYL

Dipeptidyl peptidase 2 = Dipeptidyl peptidase 2 (Homo sapiens, UniProt Q9UHL4); test: Inhibition of DPP7
Prolyl endopeptidase = target: T1, Prolyl endopeptidase (Homo sapiens, UniProt P48147); test: Inhibition of POP
T1 sequence (P48147 whole entry): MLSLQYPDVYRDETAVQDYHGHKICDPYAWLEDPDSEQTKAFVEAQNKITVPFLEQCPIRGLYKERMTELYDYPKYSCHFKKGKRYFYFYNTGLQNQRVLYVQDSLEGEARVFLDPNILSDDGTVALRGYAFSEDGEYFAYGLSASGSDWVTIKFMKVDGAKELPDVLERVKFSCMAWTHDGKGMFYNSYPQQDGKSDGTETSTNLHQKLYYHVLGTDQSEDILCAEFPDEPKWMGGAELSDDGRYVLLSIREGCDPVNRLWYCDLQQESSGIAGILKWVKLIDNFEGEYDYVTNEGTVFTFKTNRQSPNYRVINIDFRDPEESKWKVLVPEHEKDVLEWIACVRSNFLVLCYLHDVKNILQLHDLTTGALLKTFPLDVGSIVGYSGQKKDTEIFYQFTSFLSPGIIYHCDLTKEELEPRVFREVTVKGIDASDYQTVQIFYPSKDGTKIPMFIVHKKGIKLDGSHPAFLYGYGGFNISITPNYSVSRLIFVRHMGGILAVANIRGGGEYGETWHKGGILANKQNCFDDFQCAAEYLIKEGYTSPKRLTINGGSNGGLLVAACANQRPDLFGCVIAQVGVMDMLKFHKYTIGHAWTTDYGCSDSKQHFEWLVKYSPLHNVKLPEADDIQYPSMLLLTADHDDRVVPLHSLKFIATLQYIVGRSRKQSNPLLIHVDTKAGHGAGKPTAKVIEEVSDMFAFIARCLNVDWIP

Prolyl endopeptidase FAP = target: T2, Prolyl endopeptidase FAP (Homo sapiens, UniProt Q12884); test: Inhibition of FAPalpha
T2 sequence (Q12884 whole entry): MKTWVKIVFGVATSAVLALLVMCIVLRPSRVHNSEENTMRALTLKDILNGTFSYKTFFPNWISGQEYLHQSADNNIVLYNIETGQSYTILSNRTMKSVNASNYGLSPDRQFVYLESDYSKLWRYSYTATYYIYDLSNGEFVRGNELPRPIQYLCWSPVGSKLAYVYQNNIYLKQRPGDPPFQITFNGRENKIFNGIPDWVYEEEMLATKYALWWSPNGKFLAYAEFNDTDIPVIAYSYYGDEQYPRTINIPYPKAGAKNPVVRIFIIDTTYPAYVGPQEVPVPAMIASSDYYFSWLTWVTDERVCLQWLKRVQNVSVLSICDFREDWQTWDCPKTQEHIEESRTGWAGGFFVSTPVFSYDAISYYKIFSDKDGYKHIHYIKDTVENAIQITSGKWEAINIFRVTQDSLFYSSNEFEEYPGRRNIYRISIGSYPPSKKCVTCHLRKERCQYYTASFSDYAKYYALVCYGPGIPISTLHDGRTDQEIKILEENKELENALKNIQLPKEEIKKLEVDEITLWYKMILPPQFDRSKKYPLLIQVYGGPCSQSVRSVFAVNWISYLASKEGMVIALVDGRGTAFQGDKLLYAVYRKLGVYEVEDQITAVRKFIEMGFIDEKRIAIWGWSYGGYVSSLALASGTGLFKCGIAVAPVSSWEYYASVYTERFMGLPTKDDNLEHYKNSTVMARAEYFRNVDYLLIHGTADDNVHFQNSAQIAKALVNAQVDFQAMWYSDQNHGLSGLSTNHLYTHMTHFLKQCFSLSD

With C#C[C@H]1CC[C@@H](C#N)N1C(=O)CNC1(C)CCN(c2cc(C(=O)O)ccn2)CC1 the half-life [1] was 6.4 h, the Vd [2] was 1.5 L/kg and the Vd [3] was 8.5 L/kg. It also gave an AUC [4] of 2.8 µg·h/mL, a clearance [5] of 0.91 L/h/kg and a half-life [6] of 4.7 h. The Cmax [7] was 0.37 µg/mL, the Tmax [8] was 4.7 h and the bioavailability [9] was 11.2%. For the same compound, the half-life [10] was 5.3 h, the Cmax [11] was 0.3 µg/mL and the Tmax [12] was 0.8 h. For the same compound, the AUC [13] was 0.97 µg·h/mL, the bioavailability [14] was 35.2% and the concentration at 4 h [15] was 0.018 µg/mL. The Activity (Canis familiaris [16]) was “Active”, the Activity (Salmonella typhi) was “inactive” and the Activity (Mus musculus) was “inactive”. For the same compound, the AUC(0-t) at 24 h [17] was 39 µg·h/mL, the AUC(0-t) at 24 h [18] was 36 µg·h/mL and the Activity (Rattus norvegicus [19]) was “Active”. The Activity (Canis familiaris [20]) was “Active”, the Activity (Rattus norvegicus [21]) was “Active” and the Ki (Dipeptidyl peptidase 8) was greater than 30 µM. For the same compound, the Ki (Dipeptidyl peptidase 9) was greater than 30 µM, the Ki (Dipeptidyl peptidase 2) was greater than 30 µM and the Ki (Prolyl endopeptidase) was greater than 30 µM. It also gave a Ki (Prolyl endopeptidase FAP) greater than 30 µM.
